Format in all cases: functional, organism-based
In experiment [1] the test system is Meloidogyne incognita. In words: Nematicidal activity against Meloidogyne incognita J2 (root-knot nematode) larvae immersed in compound solution for 48 hr assessed as reduction in larval motility. In a few lines: (§1)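 J2 hatched at 28 °C in modified Baermann funnels from eggs extracted from roots with sodium hypochlorite. Ethanol stocks were diluted in water with Tween-20 (final ethanol ≤1%, Tween-20 ≤0.3% v/v), with water and solvent controls. Fifteen J2 per well, covered, dark, 28 °C. Motile/immotile scored microscopically. Control-corrected (Schneider-Orelli), six replicates, run twice. EC50 from log-logistic regression.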

For experiment [2], the system named is Meloidogyne incognita. In words: Nematicidal activity against Meloidogyne incognita J2 (root-knot nematode) larvae immersed in compound solution for 24 hr assessed as reduction in larval motility. The procedure, abridged: as §1
Experiment [3] deals with Meloidogyne incognita. In words: Nematicidal activity against Meloidogyne incognita J2 (root-knot nematode) larvae immersed in compound solution for 96 hr assessed as reduction in larval motility. In a few lines:
as §1

For experiment [4], the system named is Meloidogyne javanica. The experiment in a line: Nematicidal activity against Meloidogyne javanica J2 (root-knot nematode) larvae immersed in compound solution for 48 hr assessed as reduction in larval motility.

These results are taken from ChEMBL document CHEMBL3045047, “Phytochemistry and nematicidal activity of the essential oils from 8 Greek Lamiaceae aromatic plants and 13 terpene components” (J Agric Food Chem, 2010).

In brackets after ≈: the same amount, converted by molar mass.

Regarding `C/C=C/c1ccc(OC)cc1` [ANETHOLE], the EC50 in experiment [1] came to 140 µg/mL (≈ 945 µM); in experiment [2] it was 170 µg/mL (≈ 1150 µM); in experiment [3], 124 µg/mL (≈ 837 µM).
Consider `C=C1CC/C=C(\C)CC[C@@H]2[C@@H]1CC2(C)C` [BETA-CARYOPHYLLENE], for which the values for the EC50 in experiment [1], in experiment [2] and in experiment [3] were 433 µg/mL (≈ 2120 µM), over 1800 µg/mL and 307 µg/mL (≈ 1500 µM), respectively.
As for `Cc1ccc(C(C)C)cc1O` [CARVACROL], the EC50 in experiment [1] was determined as 176 µg/mL (≈ 1170 µM); in experiment [2] it was 264 µg/mL (≈ 1760 µM); in experiment [4], 0.128 uL/ml; in experiment [3], 117 µg/mL (≈ 779 µM).
Turning to `C=C(C)[C@H]1CC=C(C)CC1` [D-LIMONENE], the EC50 in experiment [1], in experiment [2] and in experiment [3] was over 1680 µg/mL each time.
In the case of `CC12CCC(CC1)C(C)(C)O2` [EUCALYPTOL], the EC50 in experiment [1] is over 1840 µg/mL; in experiment [2], over 1840 µg/mL; in experiment [3], 1600 µg/mL (≈ 10400 µM).
In the case of `C=CCc1ccc(O)c(OC)c1` [EUGENOL], the EC50 in experiment [1] was 192 µg/mL (≈ 1170 µM); in experiment [2] it was 256 µg/mL (≈ 1560 µM); in experiment [3], under 133 µg/mL.
On to `CC(C)=CCC/C(C)=C/CO` [GERANIOL], for which the EC50 in experiment [1] came to 158 µg/mL (≈ 1020 µM); in experiment [2], 237 µg/mL (≈ 1540 µM); in experiment [3] it was 105 µg/mL (≈ 681 µM).
For `C=C(C)[C@@H]1CC=C(C)C(=O)C1` [L-CARVONE], in that order: under 120 µg/mL, 115 µg/mL (≈ 766 µM) and under 120 µg/mL.
For the molecule `C=CC(C)(O)CCC=C(C)C` (stereo unspecified) [LINALOOL], the EC50 in experiment [1] is 707 µg/mL (≈ 4580 µM); in experiment [2], 862 µg/mL (≈ 5590 µM); in experiment [3], 284 µg/mL (≈ 1840 µM).
On to `Cc1ccc(C(C)C)cc1` [P-CYMENE], for which the EC50 in experiment [1], in experiment [2] and in experiment [3] was over 1720 µg/mL throughout.
Take `CC(C)=C1CC[C@@H](C)CC1=O` [PULEGONE]: the EC50 in experiment [1] is under 117 µg/mL; in experiment [2], 150 µg/mL (≈ 985 µM); in experiment [4] it was 0.205 uL/ml; in experiment [3], under 117 µg/mL.
As for `CC1=CCC(O)(C(C)C)CC1` (stereo unspecified) [TERPINEOL], the EC50 in experiment [1] was found to be 290 µg/mL (≈ 1880 µM); in experiment [2] it was 392 µg/mL (≈ 2540 µM); in experiment [3], 168 µg/mL (≈ 1090 µM).
Consider `Cc1ccc(C(C)C)c(O)c1` [THYMOL], for which the EC50 in experiment [1] was 280 µg/mL (≈ 1860 µM); in experiment [2], 390 µg/mL (≈ 2600 µM); in experiment [3], 160 µg/mL (≈ 1070 µM).
